The record followed here is ChEMBL document CHEMBL1126107, “Structure-activity relationships of imidazo[4,5-f]quinoline partial structures and analogs. Discovery of pyrazolo[3,4-f]quinoline derivatives as potent immunostimulants” (1992).

The subject of test [1] is Escherichia coli. Nature of the test: Minimum subcutaneous effective dose required to protect mice from systemic Escherichia coli. In kind it is functional. Particulars: sc, read-out: MED. The gist of the method:
(§1)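 Female NSA (CF-1) mice, 11–16 g, dosed sc with compound in pyrogen-free saline or water 24 h before ip injection of 0.5 mL E. coli N63 (~4×10^7 CFU/mL, from log-phase L broth culture). Subtherapeutic gentamicin given sc at 0.5, 4 and 24 h postinfection. Ten mice per group. Survival versus infected untreated controls. Minimum effective dose is the sc dose giving significant protection (p < 0.05). The 100%-protection dose is also reported.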

Test [2] deals with Escherichia coli. Nature of the test: Effective dose at which 100% protection occurs in mice infected with Escherichia coli. In kind it is functional. A digest of the protocol: as §1
The test system of test [3] is Escherichia coli. Nature of the test: Compound was evaluated for efficacy in murine systemic Escherichia coli infection with subtherapeutic gentamycin treatment. It is filed as functional. Particulars: read-out: PD50. The gist of the method: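 Female NSA (CF-1) mice (11–16 g) were given test compound in pyrogen-free saline or water, or as a homogenized saline suspension, 24 h before ip challenge with 0.5 mL E. coli N63 (serotype O18) at about 4×10^7 CFU/mL. Gentamicin 0.5 mg/kg was given sc at 0.5, 4 and 24 h postinfection. Endpoint was survival, with 10 mice per group. PD50 was derived by probit analysis of pooled experiments.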

Test [4] concerns Mus musculus. Put plainly: Effect of interval between drug treatment and challenge on activity in the mouse protection assay 1 days prior to infection at 1.7 mg/Kg. In kind it is functional. A digest of the protocol: (§2)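 Female NSA (CF-1) mice, 11–16 g, given compound sc in pyrogen-free saline or water (suspensions homogenized) at 6, 3, 1 or 0 days before ip challenge with 0.5 mL E. coli N63 (~4×10^7 CFU/mL). Gentamicin sc at 0.5, 4 and 24 h postinfection. Ten mice per group. Percent protection = (dead in control − dead in treated) ÷ dead in control × 100.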

Test [5] deals with Escherichia coli. Put plainly: In vitro antibacterial activity on sensitivity of Escherichia coli N63 to gentamicin at a concentration of 6.25 ug/mL.
Test [6] deals with Escherichia coli. Nature of the test: In vitro antibacterial activity on sensitivity of Escherichia coli N63 to gentamicin at a concentration of 25 ug/mL. It is filed as functional. A digest of the protocol:
(§3)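 Checkerboard broth microdilution of E. coli N63, inoculated from overnight BHI agar growth, in Mueller-Hinton broth with serial 2-fold dilutions of aminoquinoline and gentamicin. Overnight at 37 °C. Growth read as turbidity at 600 nm, corrected with uninoculated drug-containing wells for insoluble compound. Gentamicin MIC determined at each fixed aminoquinoline concentration.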

In test [7] the test system is Escherichia coli. Nature of the test: In vitro antibacterial activity on sensitivity of Escherichia coli N63 to gentamicin at a concentration of 1.56 ug/mL. In kind it is functional. A digest of the protocol: as §3
Test [8] deals with Mus musculus. Put plainly: Effect of interval between drug treatment and challenge on activity in the mouse protection assay 3 days prior to infection at 1.7 mg/Kg. It is filed as functional. The gist of the method:
as §2

Test [9] concerns Escherichia coli. Nature of the test: In vitro antibacterial activity on sensitivity of Escherichia coli N63 to gentamicin at a concentration of 0 ug/mL. It is filed as functional. A digest of the protocol: as §3
Test [10] relates to Escherichia coli. Put plainly: In vitro antibacterial activity on sensitivity of Escherichia coli N63 to gentamicin at a concentration of 50 ug/mL. In kind it is functional. The gist of the method:
as §3

Test [11] has as its system Escherichia coli. Put plainly: Compound was evaluated for efficacy in murine systemic Escherichia coli infection without subtherapeutic gentamycin treatment. Particulars: read-out: PD50. It is filed as functional. A digest of the protocol: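 Female NSA (CF-1) mice (11–16 g) were given test compound in pyrogen-free saline or water, or as a homogenized saline suspension, 24 h before ip challenge with 0.5 mL E. coli N63 (serotype O18) at about 4×10^7 CFU/mL. No gentamicin was given. Endpoint was survival, with 10 mice per group. PD50 was derived by probit analysis of pooled experiments.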

In test [12] the test system is Escherichia coli. Nature of the test: In vitro antibacterial activity on sensitivity of Escherichia coli N63 to gentamicin at a concentration of 3.13 ug/mL. In kind it is functional. A digest of the protocol: as §3
The subject of test [13] is Mus musculus. Put plainly: Effect of interval between drug treatment and challenge on activity in the mouse protection assay 6 days prior to infection at 1.7 mg/Kg. In kind it is functional. The gist of the method:
as §2

Test [14] deals with Mus musculus. Put plainly: Effect of interval between drug treatment and challenge on activity in the mouse protection assay 0 days prior to infection at 1.7 mg/Kg. In kind it is functional. A digest of the protocol:
as §2

In test [15] the test system is Escherichia coli. Nature of the test: In vitro antibacterial activity on sensitivity of Escherichia coli N63 to gentamicin at a concentration of 12.5 ug/mL. In kind it is functional. A digest of the protocol:
as §3

In test [16] the test system is Mus musculus. Nature of the test: Minimum subcutaneous effective dose required to protect mice from systemic Escherichia coli; ND=No dose response. In kind it is functional, organism-based. The gist of the method:
as §1

The subject of test [17] is Escherichia coli. Put plainly: In vitro antibacterial activity on sensitivity of Escherichia coli N63 to gentamicin at a concentration of 100 ug/mL. It is filed as functional. A digest of the protocol: as §3

Converted amounts (≈) assume the structure as drawn.

`COc1cccc(Nc2cc(C)nc(C)c2C(C)O)c1` (stereo not drawn): in the test on Escherichia coli [1], the minimal effective dose is over 100 mg/kg.

As for `COc1cccc(Nc2cc(C)nc(C)c2/C(C)=N/O)c1`, the minimal effective dose with Escherichia coli [1] is over 100 mg/kg.

In the case of `COc1cccc(Nc2cc(C)nc3ccc4[nH]cnc4c23)c1`, the ED100 in the test with Escherichia coli [2] is 50 mg/kg. The minimal effective dose in the test with Escherichia coli [1] stood at 6 mg/kg.

For orientation: MIC means the lowest concentration that inhibits growth of the organism. A higher MIC goes with a need for much substance. With `COc1cccc(Nc2cc(C)nc3ccc4c[nH]nc4c23)c1`, the figures for the ED50 in the test on Escherichia coli [3] and in the test on Escherichia coli [11] were 4.2 mg/kg and 9.8 mg/kg, respectively. The Protection came out at 100% with Mus musculus [4] (in the assay text read “25 mg/Kg” for “1.7 mg/Kg”), 100% in the test on Mus musculus [8], 88% with Mus musculus [13] and 0% in the test on Mus musculus [14]. Besides, the MIC against Escherichia coli [5], against Escherichia coli [6], against Escherichia coli [7], in the test on Escherichia coli [9], against Escherichia coli [10] and against Escherichia coli [12] was 0.25 µg/mL (≈ 0.821 µM) in each case. In the test on Escherichia coli [15], this molecule had an MIC of 0.25 µg/mL (≈ 0.821 µM). The ED100 in the test with Escherichia coli [2] was determined as 17 mg/kg. In addition, the minimal effective dose with Escherichia coli [1] stood at 6 mg/kg.

Take `Cc1cc(NC2CCCCC2)c2c(ccc3[nH]cnc32)n1`: the ED100 with Escherichia coli [2] worked out at 6 mg/kg. In the test with Escherichia coli [1], the minimal effective dose turned out to be 6 mg/kg.

For `CCCCOc1ccc(Nc2cc(C)nc3ccccc23)cc1`, the minimal effective dose in the test on Escherichia coli [1] was over 50 mg/kg.

Consider `Cc1cc(Nc2ccc(OCc3ccccc3)cc2)c2c(ccc3[nH]ncc32)n1`, for which the MED entry in the test on Mus musculus [16] is “No dose response”.

Consider `COc1cccc(Sc2cc(C)nc3ccc4[nH]cnc4c23)c1`, for which, in the test on Escherichia coli [1], the minimal effective dose is over 50 mg/kg.

For `Cc1cc(Nc2ccc(OCc3ccccc3)cc2)c2c(ccc3c[nH]nc32)n1`, the ED100 in the test with Escherichia coli [2] worked out at 6 mg/kg. The minimal effective dose with Escherichia coli [1] worked out at 2 mg/kg.

The molecule `Cc1cc(Nc2ccc(C#N)cc2)c2c(ccc3[nH]cnc32)n1` returned an ED100 with Escherichia coli [2] of 2 mg/kg. Also, the minimal effective dose in the test with Escherichia coli [1] was 2 mg/kg.

On to `O=C(Nc1ccc(OCC2CCCCC2)cc1)c1cccc2[nH]cnc12`, for which the minimal effective dose with Escherichia coli [1] is over 50 mg/kg.

`COc1cccc(Nc2cc(C)nc3ccc4[nH]ncc4c23)c1`: the minimal effective dose in the test with Escherichia coli [1] was over 50 mg/kg.

`COc1cccc(N(C)c2cc(C)nc3ccc4[nH]cnc4c23)c1`: in the test with Escherichia coli [1], the minimal effective dose was over 50 mg/kg.

On to `COc1cccc(Nc2cc(C)nc(C)c2C(C)=O)c1`, for which the minimal effective dose in the test on Escherichia coli [1] is over 100 mg/kg.

For the molecule `COc1cccc(Nc2cc(C)nc3ccccc23)c1`, the minimal effective dose in the test with Escherichia coli [1] was over 50 mg/kg.

On to `COc1cccc(NC(=O)c2cccc3[nH]cnc23)c1`, for which the minimal effective dose in the test on Escherichia coli [1] was over 50 mg/kg.

Turning to `N#Cc1ccc(NC(=O)c2cccc3[nH]cnc23)cc1`, in the test on Escherichia coli [1], the minimal effective dose was over 50 mg/kg.

In the case of `Cc1cc(Nc2ccc(OCC3CCCCC3)cc2)c2c(ccc3[nH]cnc32)n1`, the figures for the ED50 in the test on Escherichia coli [3] and in the test on Escherichia coli [11] were 0.5 mg/kg and 1.5 mg/kg, respectively. For the same molecule, the Protection is reported as 60% with Mus musculus [4], 40% in the test on Mus musculus [8], 0% in the test with Mus musculus [13] and 0% in the test with Mus musculus [14]. In addition, the MIC in the test on Escherichia coli [5] worked out at 0.25 µg/mL (≈ 0.647 µM); against Escherichia coli [6], 0.125 µg/mL (≈ 0.323 µM); in the test on Escherichia coli [7] it was 0.25 µg/mL (≈ 0.647 µM); in the test on Escherichia coli [17], 0.063 µg/mL (≈ 0.163 µM); in the test on Escherichia coli [9] it was 0.5 µg/mL (≈ 1.29 µM); in the test on Escherichia coli [10] it was 0.063 µg/mL (≈ 0.163 µM). Moreover, the MIC was 0.25 µg/mL (≈ 0.647 µM) against Escherichia coli [12] and 0.125 µg/mL (≈ 0.323 µM) in the test on Escherichia coli [15]. The ED100 with Escherichia coli [2] is 5 mg/kg. In addition, the minimal effective dose with Escherichia coli [1] came out at 1 mg/kg.

Take `CCCCc1ccc(Nc2cc(C)nc3ccccc23)cc1`: in the test with Escherichia coli [1], the minimal effective dose was over 50 mg/kg.

As for `O=C(NC1CCCCC1)c1cccc2[nH]cnc12`, the minimal effective dose with Escherichia coli [1] was over 50 mg/kg.

Regarding `CCCCc1ccc(Nc2cc(C)nc3ccc4[nH]cnc4c23)cc1`, the ED100 in the test on Escherichia coli [2] stood at 15 mg/kg. Further, the minimal effective dose in the test with Escherichia coli [1] stood at 5 mg/kg.

With `CCCCOc1ccc(Nc2cc(C)nc3ccc4[nH]cnc4c23)cc1`, the ED100 with Escherichia coli [2] was determined as 15 mg/kg. Also, the minimal effective dose in the test with Escherichia coli [1] was 5 mg/kg.

For the molecule `Cc1cc(Nc2ccc(OCc3ccccc3)cc2)c2ccccc2n1`, in the test with Escherichia coli [1], the minimal effective dose is over 50 mg/kg.
